Assay results from ChEMBL document CHEMBL4513216, “Probing the Open Global Health Chemical Diversity Library for Multistage-Active Starting Points for Next-Generation Antimalarials” (ACS Infect Dis, 2020).

Experiment: Toxicity liver stage against HepG2, at 10uM
Type: cell-based
Design: test concentration 10 uM, cell line HepG2-A16-CD81EGFP
Conditions: human, HepG2-A16-CD81EGFP cells; read-out: INHIBITION
In short: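 Uninfected HepG2-A16-CD81EGFP cells, 3 × 10^3 per well, 1536-well, plated on prespotted compound at 10 μM final, parasite-free screening media added to match infected plates; puromycin 10 μM positive, DMSO 0.5% negative; run in parallel with 48 h PbLuc assay at 37 °C, 5% CO2; viability by CellTiter-Glo luminescence, normalized to controls.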

SMILES | cytotoxicity at 10 µM
Cc1nnc(N2CCC(NS(C)(=O)=O)CC2)c(C#N)c1C | -5.13%
CC(=O)N1CCC(c2ncc3c(n2)CCN(C(=O)c2ccccc2)C3)C1 (stereo not given) | -8.69%
CCOc1ccnc(N2CCN(CCOC)CC2)n1 | 4.49%
O=C(Cc1ccc(CO)cc1)N1CCN(c2ccccc2Cl)C(=O)C1 | 6.39%
Cc1cccc(CS(=O)(=O)c2nnc([C@@H](N)Cc3ccccc3)o2)c1 | 7.09%
CC(C)OCc1noc(C2CC=CC2)n1 | 16.5%
O=C1NCCN(Cc2ccccc2)C1CC(=O)N1CCc2n[nH]cc2C1 (stereo not given) | -6.73%
CC/C=C(/C)C(=O)NS(=O)(=O)c1ccc(C#N)cc1C(F)(F)F | 11.8%
COc1ccccc1CC(=O)NS(C)(=O)=O | -7.31%
Cc1nc(NCC2CC2)nc2c1COCC21CCN(C)C1 (stereo not given) | -0.722%
CN(CC(N)=O)S(=O)(=O)c1ccc(F)cc1Cl | -11.9%
COc1ccc(CCC(=O)N(C)CCN2CCOCC2)cc1OC | 7.83%
COc1ccc(C(C)NC(=O)Nc2nnc(C)s2)c(OC)c1 (stereo not given) | 9.12%
CC(C)OC(=O)N1C[C@@H]2CC[C@H]1CN(C(=O)c1ccccn1)C2 | 0.502%
CCCc1noc(C2CCN(S(=O)(=O)c3cccs3)CC2)n1 | 1.5%
Cc1ccc(CNC(=O)NCc2cccnc2N(C)C)s1 | -4.15%
N#Cc1cccc(N2CCCC3(CCC(=O)N(C4CCCC4)C3)C2)n1 (stereo not given) | -0.0436%
CCN(Cc1ccc(-c2ccccn2)cc1)C1CCS(=O)(=O)C1 (stereo not given) | -9.25%
CN1CCC(c2nnc3ccc(C(=O)N4CCCCC4)cn23)C1 (stereo not given) | -167%
CCN(CCNC(=O)c1ccccc1OCCOC)C1CC1 | 11.7%
COc1cccc(-n2nc(C(C)=O)c(C(C)=O)c2C)c1 | 9.51%
Fc1ccc2[nH]c([C@H]3CCN(C4CCOCC4)C3)nc2c1 | 1.9%

SMILES | cytotoxicity at 10 µM
O=C(Nc1ccccc1)C1CCN(C(=O)COc2ccccc2F)CC1 | 8.94%
O=C(NCC1CCOC1)Nc1ccc(Oc2cccc(F)c2)nc1 (stereo not given) | -5.01%
CCCc1cc(C(=O)NC(COC)c2ccnn2C)no1 (stereo not given) | -6.14%
CCc1nc(C2CCCN2CCCS(=O)(=O)c2ccccc2)no1 (stereo not given) | -6.15%
Clc1snnc1CN1CCCCC1Cn1cccn1 (stereo not given) | -14.8%
Cc1ccsc1C(=O)N1CCC(c2nccn2Cc2ccncc2)CC1 | 0.535%
COc1ccc(NC(=O)N2CCC(CSC)C2)cc1C (stereo not given) | 3.36%
COc1ccc(CN2CCC3(CC(=O)N(c4cccc(F)c4)C3)C2)cc1 (stereo not given) | -137%
COCc1nc(C(=O)NS(=O)(=O)c2ccc(C)cc2C)cs1 | -4.35%
Cc1noc(C)c1-c1nc(N(C)C)ncc1-c1cnccn1 | -22.8%
Nc1ncnc2nc(C3CCN(C(=O)Cc4ccc(F)cc4)C3)ccc12 (stereo not given) | 1.76%
COCCNC(=O)c1nc2c(s1)CCCN2c1ccc(C)nn1 | 8.33%
O=C(NC[C@H]1OC[C@@H](NC2CCOCC2)[C@@H]1O)c1cccs1 | -1.6%
COc1cc(C)sc1C(=O)NCCC(=O)N(C)Cc1ccccc1 | -8.78%
CN1CCN(Cc2ccc(F)cc2)Cc2cccnc21 | -80.2%
Cc1ccc(-c2nc(CC(=O)N3CCCC(NC(=O)C(C)C)C3)cs2)o1 (stereo not given) | -50.5%
CC(CNC(=O)c1cccnc1O)Cn1cccn1 (stereo not given) | 0.144%
CC(C)CN(Cc1cnn(C)c1)C(=O)C1COc2ccccc2C1 (stereo not given) | 0.956%
COCC(NC(=O)NCc1cccc(C#N)c1)c1ccco1 (stereo not given) | 2.7%
O=C(c1cccs1)N1C[C@@H]2OCCN(CC3CCCO3)[C@@H]2C1 (stereo not given in full) | -2.24%
O=c1[nH]nc(CCCN2CCOCC2)n1Cc1cccc(F)c1 | 7.04%
Cc1ccc(C(=O)NCCCN(C)S(C)(=O)=O)c(=O)[nH]1 | -5.89%

SMILES | cytotoxicity at 10 µM
CCCN(CCC)C(=O)CN(C)C1CCc2ccccc21 (stereo not given) | -6.63%
CC(=O)N1CCC(c2nccnc2-c2ccc(F)c(F)c2)CC1 | -19.1%
CCOC(=O)N1CCN(C(=O)c2snnc2-c2ccc(OC)cc2)CC1 | 3.56%
O=C(CCc1cc2n(n1)CCCN(CCc1ccccc1)C2)NC1CC1 | 12%
Cn1cc(C2CCCN2Cc2csc(-c3ccccc3)n2)cn1 (stereo not given) | -2.48%
COCCC(=O)N1CCCC1c1cccc(C)c1C (stereo not given) | 5.79%
Cc1cccc(CN2C(=O)C[C@H]3[C@@H]2CCN3Cc2ccco2)n1 | -1.39%
COc1ccccc1-c1ccnc2nc(N3CCCCC3)[nH]c(=O)c12 | 7.36%
CCCn1cc(-c2ccnc(NC3CCc4ccccc43)n2)c(C)n1 (stereo not given) | 10.1%
CC(C#N)NS(=O)(=O)c1cccc(C(C)C)c1 (stereo not given) | 0.846%
COC(=O)c1cccc2nc([C@H]3CCN(CC(C)C)C3)oc12 | -2.13%
Cn1c(CC2CCS(=O)(=O)C2)nnc1SCCOc1ccccc1F (stereo not given) | -6.82%
Cc1cc(CN2CCc3nc(-c4ccncc4)nc(O)c3CC2)c(C)s1 | 3.27%
CCCS(=O)(=O)N1C[C@@H]2C[C@H](C(=O)N3CCOCC3)[C@H](C1)O2 | -1.95%
Cc1cc(CN(C)c2nc(-c3ccccn3)nc3c2CCNCC3)n[nH]1 | -5.48%
CN1C(=O)COc2ccc(C(=O)Cn3cnc4ccccc4c3=O)cc21 | -0.894%
Cc1nc(CN2C(=O)COC3(CCN(Cc4ccsc4)CC3)C2C)cs1 (stereo not given) | -123%
Cc1cc(C)c(C(=O)N2CCCC(C(=O)CCc3ccccc3)C2)cn1 (stereo not given) | -7.12%
Cc1ccc(-c2noc(C3CCN3C(=O)c3ccc(=O)[nH]n3)n2)s1 (stereo not given) | 7.53%
CCN(CC)c1ccc(NC(=O)NCC2(C(N)=O)CCOCC2)cn1 | 7.15%
CC(C)Cn1cncc1CNC1CCSCC1 | -4.11%
COC(=O)c1ccc(C2SCC(=O)Nc3c2cnn3C2CCCC2)cc1 (stereo not given) | 1.9%

SMILES | cytotoxicity at 10 µM
Cc1n[nH]c(C2CN(C(=O)c3ccn(C)c(=O)c3)CCO2)n1 (stereo not given) | -5.3%
O=C(CSC1CCc2ccccc2NC1=O)NCCc1ccco1 (stereo not given) | -13%
Cc1cccnc1CN1CCN(C(=O)c2ccn(C(C)(C)C)c2)CC1 | 11%
O=C(CNC(=O)C1(c2ccc(F)cc2F)CCC1)Nc1cccnc1 | -5.82%
CC(=O)N1CCN(C(=O)CNc2c(C)cccc2OC(F)F)CC1 | 3.24%
CCN(CC1CCOC1)C(=O)CCc1nc(C(C)(C)C)no1 (stereo not given) | -1.26%
CC1CCN(C(=O)CN2CCC(c3n[nH]c(C4CC4)n3)CC2)CC1 | -0.297%
CCS(=O)(=O)N1CC[C@@H]2[C@@H](CCC(=O)N2CCc2ccccc2)C1 | 0.86%
O=C1CC2(CCN(Cc3ccncc3)C2)CN1c1cccc(F)c1 (stereo not given) | -152%
CC(=O)Nc1ccc(CNCC(O)c2ccccc2)cc1 (stereo not given) | -10.1%
CCCn1ncc(C(=O)N2CCN(C3Cc4ccccc4C3)CC2)c1C | -139%
Cc1cccc(NC(=O)N2CC(C(=O)NC(C)C)C3(CCOCC3)C2)c1 (stereo not given) | -75%
CCS(=O)(=O)N1CCc2ccc(NC(=O)NCc3ccccc3)cc21 | 10.9%
O=S(=O)(NCC1(O)CCCC1)c1ccccc1Br | -3.87%
CO[C@H]1C[C@@H](O)C12CCN(C(=O)CCSCc1ccc(F)cc1)CC2 | -5.22%
CCc1cnc(NC2CCc3c(ccc(=O)n3C)C2)nc1 (stereo not given) | -125%
CN1CC(C(=O)NC(C)(C)CNC(=O)OC(C)(C)C)CC1=O (stereo not given) | -3.88%
CCN1CCn2c(C)cnc2C12CCN(C(=O)N(C)C)CC2 | 4.91%
O=C(Cc1ccc2c(c1)CCO2)N1CCN(c2nccs2)CC1 | -10.7%
O=C(CC1C=CCC1)N1CCc2ncnc(NCc3ccon3)c2CC1 (stereo not given) | 22.8%
NC(=O)NC(=O)C(c1ccccc1)N1CCN(Cc2ccsc2)CC1 (stereo not given) | 1.94%
Cc1nc(C)c(CC(=O)Nc2nnc(C)s2)c(=O)[nH]1 | -2.17%

SMILES | cytotoxicity at 10 µM
COc1cnc(C2(O)CCN(C(=O)c3ccccn3)CC2)c(OC)n1 | -8.99%
Cn1cc(NC(=O)Nc2ccc3c(c2)OCO3)cn1 | -0.37%
CCC(C)NC(=O)c1cccc(CNCc2csc(C(C)C)n2)c1 (stereo not given) | 9.48%
COc1ccc(F)c(F)c1C(=O)N1C[C@@H](CN(C)CCO)[C@@H](CO)C1 | -1.02%
CCC(CNC(C)=O)(OC)c1ccccc1 (stereo not given) | 1.97%
COCCNS(=O)(=O)c1cccc2c1CN(C(=O)c1ccoc1)CC2 | -3.88%
CCCNC(=O)N1CCc2ccc(S(=O)(=O)N3CCCC3)cc2C1 | -12.3%
Cn1ccc(C(=O)NC2CCC23CCN(Cc2nccs2)CC3)c1 (stereo not given) | -136%
CCOc1ccnc(N2CCN(C(=O)CCc3cnn(C)c3)CC2)n1 | 7.58%
CC(=O)N[C@@H]1CN(Cc2oc3ccccc3c2C)C[C@H]1c1ccc(C)o1 | -12.3%
CC(C)O[C@@H]1CC[C@H]2[C@H]1OCCN2C(=O)c1nn(C)c2ccccc12 | -0.824%
Cc1cccc(CN2CC[C@H]3OCC[C@@]3(C(=O)N3CCOCC3)C2)n1 | -1.49%
CC1(C)CC(CN2CCC3(CCC(=O)N(C4CCC4)C3)CC2)CCO1 (stereo not given) | 0.986%
N#Cc1ccccc1CN1CCC(c2nccn2CC2CCC2)CC1 | -10.1%
O=C(c1cnccn1)N1CC2(CCN(Cc3ccsc3)C2)C1 | -4.23%
Cn1cnnc1C1CCCN(C(=O)c2ccccn2)C1 (stereo not given) | -8.31%
CCOCC1CC2(CCN(C(=O)c3ccccc3F)CC2)CO1 (stereo not given) | 2.26%
CCN(CC)C(=O)CSc1nc2c(cnn2CCO)c(=O)[nH]1 | 1.29%
Cc1nn(CCO)c(C)c1CNC1CCCCc2ccccc21 (stereo not given) | -2.42%
COC(=O)c1oc(CNC(C)(C)c2ccc3c(c2)OCO3)cc1C | 4.47%
CN1C[C@@H](C(=O)NC2CCCC2)[C@@]2(COc3ccc(F)cc3C2=O)C1 | 2.1%
CCn1cc(CN2CCCC(CO)(CCc3ccccc3)C2)c(C)n1 (stereo not given) | -4.63%
